Data set [1] has as its target Major prion protein (Mus musculus) (UniProt P04925). The data set can be described thus: Inhibition of mouse PrP (23-230) fibril formation assessed as extension of lag phase at 50 uM by amyloid seeding assay.
The nature of data set [2]: Cytotoxicity against mouse ScGT1 cells assessed as cell viability at 1 uM after 5 days by fluorescence plate reader analysis. Format: cell-based. The note with it: read-out: Activity.
The nature of data set [3]: Permeability of the compound assessed as diffusion from donor plate through porcine brain lipid membrane into acceptor plate at pH 7.4 by PAMPA method. The settings on record: pig, read-out: permeability. It is filed as ADME. An outline of the steps:
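PAMPA permeability (Pe) reported as mean ± SD of two experiments. CNS+ assigned when Pe > 3.74 × 10⁻⁶ cm s⁻¹; CNS+/− when Pe lies between 3.74 × 10⁻⁶ and 1.50 × 10⁻⁶ cm s⁻¹.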

A short description of data set [4]: Antiprion activity against scrapie prion protein (unknown origin) infected in mouse ScGT1 cells assessed as inhibition of PrPSc replication by ELISA. It is filed as cell-based. In general terms: An ELISA detects its analyte on a solid surface through an enzyme-linked reagent.
Data set [5] is described as follows: Cytotoxicity against mouse ScGT1 cells assessed as cell viability at EC50 concentration after 5 days by fluorescence plate reader analysis. Format: cell-based. The settings on record: read-out: Activity.
In data set [6] the target is Amyloid-beta precursor protein (Homo sapiens) (UniProt P05067). Put plainly: Inhibition of amyloid beta (1 to 42) (unknown origin) fibril formation at 1:1 compound to amyloid beta ratio after 24 hrs by Thioflavin T-based fluorometric assay.
Data set [7] deals with ScGT1. The data set can be described thus: Antiprion activity against scrapie prion protein (unknown origin) infected in mouse ScGT1 cells assessed as decrease in PrPSc accumulation after 5 days measured following PK digestion by Western blot analysis. It is filed as cell-based. A general note: Immunoblotting shows a protein as a band on a membrane.
A short description of data set [8]: Cytotoxicity against mouse ScGT1 cells assessed as cell viability at 10 uM after 5 days by fluorescence plate reader analysis. Format: cell-based. The note with it: read-out: Activity.
Data set [9] has as its target Amyloid-beta precursor protein (Homo sapiens) (UniProt P05067). The data set can be described thus: Binding affinity to pre-aggregated amyloid beta (1 to 42) (unknown origin) at 25 nM by Thioflavin T-based fluorometric assay.
Data set [10] has as its system ScGT1. The data set can be described thus: Binding affinity to PK-resistant scrapie prion protein (unknown origin) aggregate in mouse ScGT1 cells at 0.25 mM measured following PK digestion by fluorescence microscopy. It is filed as cell-based. An outline of the steps: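 ScGT1 cells stained with 3·HCl at 0.25 mM after a proteinase K digestion step that removes PK-sensitive PrP^C. Uninfected GT1 cells processed the same way serve as control. Imaged by fluorescence microscopy, mainly with the FITC filter set and confirmed with the ThS filter set.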

Data set [11] addresses Amyloid-beta precursor protein (Homo sapiens) (UniProt P05067). Put plainly: Binding affinity to amyloid beta (1 to 42) (unknown origin) at 0.5 uM by fluorescence analysis.
Data set [12] has the same target. Put plainly: Binding affinity to pre-aggregated amyloid beta (1 to 42) (unknown origin) assessed as hyperchromic effect at 5 uM by fluorescence analysis. The method, boiled down:
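Emission spectra of compound (5 μM) recorded in 10 mM phosphate buffer, pH 7.4, with and without aggregated Aβ42 (3 μM).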

The test system of data set [13] is ScGT1. Put plainly: Binding affinity to scrapie prion protein (unknown origin) aggregate in mouse ScGT1 cells at 0.84 mM measured following denaturation with 6 M guanidinium chloride by fluorescence microscopy. It is filed as cell-based. An outline of the steps: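 Cells denatured with 6 M guanidinium chloride, then stained with 3·HCl at 0.84 mM (0.025%). Uninfected GT1 cells, with or without denaturation, serve as control. Imaged by fluorescence microscopy with FITC and ThS filter sets, nuclei counterstained with DAPI. Pattern compared with 0.025% Thioflavin S staining. A second line, ScN2a, was also used.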

Data set [14] deals with Amyloid-beta precursor protein (Homo sapiens) (UniProt P05067). The data set can be described thus: Displacement of Thioflavin-T from pre-aggregated amyloid beta (1 to 42) (unknown origin) at >25 nM by fluorometric assay.

pEC50: −log10 of the molar value. The source made the active and inactive calls. The calls are words filed in the database; no cut-off is given here.

Chain of Amyloid-beta precursor protein (Homo sapiens) (P05067 whole entry): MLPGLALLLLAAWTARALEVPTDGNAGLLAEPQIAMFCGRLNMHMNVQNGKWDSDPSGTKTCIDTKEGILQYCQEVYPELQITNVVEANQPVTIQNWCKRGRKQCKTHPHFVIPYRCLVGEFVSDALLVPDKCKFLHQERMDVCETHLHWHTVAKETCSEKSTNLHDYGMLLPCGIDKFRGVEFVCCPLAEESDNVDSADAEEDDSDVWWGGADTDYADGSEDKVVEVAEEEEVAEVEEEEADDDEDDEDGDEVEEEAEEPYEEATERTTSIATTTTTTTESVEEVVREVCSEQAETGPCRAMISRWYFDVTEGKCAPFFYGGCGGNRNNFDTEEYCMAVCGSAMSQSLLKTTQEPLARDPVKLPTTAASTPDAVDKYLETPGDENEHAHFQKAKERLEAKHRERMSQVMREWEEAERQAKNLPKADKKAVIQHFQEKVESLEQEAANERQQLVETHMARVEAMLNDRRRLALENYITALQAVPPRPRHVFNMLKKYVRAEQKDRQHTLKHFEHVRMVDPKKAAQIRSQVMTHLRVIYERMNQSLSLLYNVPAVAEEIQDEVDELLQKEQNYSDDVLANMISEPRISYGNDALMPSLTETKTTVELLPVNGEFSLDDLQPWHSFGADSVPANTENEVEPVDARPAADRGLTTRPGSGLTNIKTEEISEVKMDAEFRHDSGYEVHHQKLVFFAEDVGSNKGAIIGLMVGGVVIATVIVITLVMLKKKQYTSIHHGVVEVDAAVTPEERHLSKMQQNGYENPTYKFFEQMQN
Chain of Major prion protein (Mus musculus) (P04925 whole entry): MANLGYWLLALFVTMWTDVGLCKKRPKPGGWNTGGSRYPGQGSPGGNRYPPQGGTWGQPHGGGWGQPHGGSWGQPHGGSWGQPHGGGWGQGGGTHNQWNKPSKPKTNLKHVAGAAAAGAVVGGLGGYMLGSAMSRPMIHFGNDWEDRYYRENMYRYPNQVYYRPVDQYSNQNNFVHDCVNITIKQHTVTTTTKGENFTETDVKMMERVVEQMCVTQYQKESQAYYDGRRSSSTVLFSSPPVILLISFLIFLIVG

What is called pEC50 is −log10 of the EC50, conventionally taken in molar units. The inhibition is how much of the control response was suppressed. Turning to `COc1ccc2nc(/C=C/c3ccccc3)ccc2c1`, the TIME in data set [1] is over 70 h. Further, in [2], the viability at 120 h, 1 µM stood at 60%. The Papp in [3] came to 8.5 ×10⁻⁶ cm/s. Moreover, in data set [4], the pEC50 is 6.15. In addition, the viability at 120 h in data set [5] worked out at 74.9%. The inhibition entry in [6] was “inactive”. Besides, the inhibition result in the data set on ScGT1 [7] is “Dose-dependent effect”.
Turning to `O=C(CN1CCCC1)Nc1ccc(Cc2ccc(NC(=O)CN3CCCC3)cc2)cc1`, the negative-log EC50 (pEC50) in [4] was 5.82. The viability at 120 h in data set [5] is 93.4%. The inhibition entry in the data set on ScGT1 [7] is “Dose-dependent effect”.
Turning to `Cc1ccc2nc(/C=C/c3ccccc3)ccc2c1`, in data set [1], the TIME is over 70 h. Further, the viability at 120 h, 1 µM in [2] is over 90%. For the same compound, the Papp in data set [3] is 3 ×10⁻⁶ cm/s. In addition, the pEC50 in [4] was 6.30. In data set [5], the viability at 120 h came out at 90.5%. In data set [6], the inhibition result is “inactive”. The inhibition result with ScGT1 [7] was “Dose-dependent effect”.
Take `Cc1ccc2nc(/C=C/c3ccc(N)cc3)ccc2c1`: the TIME in [1] was over 70 h. In data set [8], the viability at 120 h, 10 µM amounted to 60%. For the same compound, the viability at 120 h, 1 µM in data set [2] is over 90%. Besides, in [3], the Papp came out at 23.1 ×10⁻⁶ cm/s. The result (in data set [9]; in the data set on ScGT1 [10]; in data set [11]; in [12]; in the data set with ScGT1 [13]; in data set [14]) was Active. The pEC50 in [4] is 6.30. In addition, in [5], the viability at 120 h worked out at 94.6%. Moreover, the inhibition is 42.4% in data set [6] (concentration not given here) and “Dose-dependent effect” in the data set on ScGT1 [7].
For `CCN(CC)CCCC(C)Nc1c2ccc(Cl)cc2nc2ccc(OC)cc12` (centres undefined) [QUINACRINE], the negative-log EC50 (pEC50) in data set [4] is 6.40. Also, in data set [5], the viability at 120 h came to 100%.
As to `COc1cc(/C=C/C(=O)CC(=O)/C=C/c2ccc(O)c(OC)c2)ccc1O`, the inhibition in data set [6] (concentration not given here) was 73%.

The values above are taken from ChEMBL document CHEMBL2321832, “A Fluorescent Styrylquinoline with Combined Therapeutic and Diagnostic Activities against Alzheimer's and Prion Diseases” (ACS Med Chem Lett, 2013).
